Assay results gathered from unrelated publications.
Compare with care: the assays were run in different laboratories.
Target: Inhibitor of nuclear factor kappa-B kinase subunit beta (IKBKB, Homo sapiens, UniProt O14920)

The activity vs control of O=C1c2ccccc2-c2n[nH]c3cccc1c23 is reported as 75.8% (enzyme activity, inhibitor; 0.5 µM).
With C[C@@H]1CN(c2cc(-c3nn(C)c4ccc(OC5(C)CC5)cc34)ncn2)C[C@H](C)O1 the remaining binding was 76% (cell-free assay, competition with immobilised ligand; 1 µM).
The inhibition of CN(C)C1CCN(CC#Cc2nn(C3CCCC3)c3nc(NCc4ccccc4)ncc23)C1 (centres unmarked) is reported as 2% (enzyme activity, inhibitor, FRET; 10 µM).
CNC(=O)c1cc(Oc2ccc(NC(=O)Nc3ccc(Cl)c(C(F)(F)F)c3)cc2)ccn1 gave an inhibition of -26% (enzyme activity, inhibitor; 10 µM).
COc1cc(/C=C/C(=O)CC(=O)/C=C/c2ccc(O)c(OC)c2)ccc1O gave an activity vs control of 69% (enzyme activity, inhibitor; 1 µM).
CCN(CC)c1ccc(C2=NNC(=O)CC2C)cc1[N+](=O)[O-] (centres unmarked) gave a remaining activity of 97% (enzyme activity, inhibitor; 10 µM).
Cn1c2c(c3ccc(Cl)c(Cl)c31)C(C#N)C1(CCOCC1)NC2=O (centres unmarked) has a ΔTm of -0.4 °C (thermal stability, DSF; 10 µM).
Cc1ccc(Nc2nccc(N(C)c3ccc4c(C)n(C)nc4c3)n2)cc1S(N)(=O)=O gave an inhibition of 17% (enzyme activity, inhibitor; 10 µM).
For COc1cc2ncnc(Nc3ccc(Oc4ccccc4)c(C)c3C)c2cc1OC, the inhibition was 3% (enzyme activity, inhibitor; 1 µM).
FC(F)(F)Oc1cccc(-c2cnc3ccc(-c4ccncc4)nn23)c1 gave an activity vs control of 84% (enzyme activity, inhibitor, radiometric; 5 µM).
For FC(F)c1nc2ccccc2n1-c1nc(N2CCOCC2)nc(N2CCOCC2)n1, the remaining activity was 94% (enzyme activity, inhibitor; 10 µM).
CN(c1ccnc(CNc2nc(Nc3ccc4c(c3)CC(=O)N4)ncc2C(F)(F)F)n1)S(C)(=O)=O gave a remaining binding of 78% (cell-free assay, competition with immobilised ligand; 1 µM).
The remaining activity of O=c1cc(-c2cccc3c2Sc2ccccc2S3)oc(N2CCOCC2)c1 is reported as 101% (enzyme activity, inhibitor; 0.5 µM).
The ΔTm of Cn1c2c(c3ccc(Cl)c(Cl)c31)C(C#N)C1(CCNCC1)NC2=O (racemic) is reported as 0.6 °C (thermal stability, DSF; 10 µM).
CCCS(=O)(=O)Nc1ccc(F)c(C(=O)c2c[nH]c3ncc(-c4ccc(Cl)cc4)cc23)c1F has an inhibition of less than 10% (enzyme activity, inhibitor; 1 µM).
The inhibition of c1ccc(CNc2nc(N3CCOc4ccccc43)nc3c2CCCC3)cc1 is reported as -6.4% (target engagement in cells, inhibitor, chemoproteomics; 20 mM).
The remaining activity of COc1cc(Nc2cnc(C#N)c(O[C@H](C)CN(C)C)n2)ncc1-c1cnn(C)c1 is reported as 86% (enzyme activity, inhibitor, radiometric; 10 µM).
N#CC1(c2ccccn2)CCN(Cc2cc(C(=O)N3CCCC3)c(=O)n3ccccc23)CC1 has a remaining binding of 99% (cell-free assay, competition with immobilised ligand; 1 µM).
For Cc1ccc(NC(=O)c2ccc(C)c(C(F)(F)F)c2)cc1C#Cc1nn(C2CCC(O)CC2)c2ncnc(N)c12 (centres unmarked), the remaining signal was 33% (cell-free assay; 10 µM).
CN(c1ncccc1CNc1nc(Nc2ccc3c(c2)CC(=O)N3)ncc1C(F)(F)F)S(C)(=O)=O gave an inhibition of 12.7% (enzyme activity, inhibitor; 1 µM).
CCS(=O)(=O)c1cc2cc(C[C@@](O)(CC(C)(C)c3ccc(F)cc3C(N)=O)C(F)(F)F)[nH]c2cn1 has a remaining binding of 83% (cell-free assay, competition with immobilised ligand; 1 µM).
Cn1c2c(c3ccc(Cl)c(Cl)c31)C(C#N)C(C)(C)NC2=O (centres unmarked) gave a ΔTm of -0.4 °C (thermal stability, DSF; 10 µM).
For CCN(CC)CCNC(=O)c1c(C)[nH]c(/C=C2\C(=O)Nc3ccc(F)cc32)c1C, the inhibition was 9% (enzyme activity, inhibitor; 10 µM).
CC(C)(C)c1nc(-c2cccc(NS(=O)(=O)c3c(F)cccc3F)c2F)c(-c2ccnc(N)n2)s1 has a remaining activity of 94% (enzyme activity, inhibitor, radiometric; 1 µM).
The remaining signal of COc1cc2ncnc(Nc3ccc(F)c(Cl)c3)c2cc1OCCCN1CCOCC1 is reported as 86.5% (cell-free assay; 0.5 µM).
O=C(O)[C@H]1[C@H](Cn2nnc3ccccc3c2=O)CC[C@@H]1C(=O)c1ccc(OCCC2CCOCC2)cc1 has a remaining binding of 100% (cell-free assay, competition with immobilised ligand; 1 µM).
For COc1cccc2c(NCc3ccccc3)nc(-n3c(N)nc4ccccc43)nc12, the inhibition was -13.4% (target engagement in cells, inhibitor, chemoproteomics; 20 mM).
O=c1c2ccccc2[nH]c(=S)n1CCN1CCC(=C(c2ccc(F)cc2)c2ccc(F)cc2)CC1 has a remaining activity of 99.5% (enzyme activity, inhibitor; 0.5 µM).
The inhibition of CC/C(=N\NC(=O)NCc1cccc(O)c1)c1ccc(O)c(C)c1O is reported as -0.9% (enzyme activity, inhibitor; 0.1 µM).
The inhibition of O=C(CSc1nc2nccnc2c(=O)n1CCc1ccccc1)Nc1nccs1 is reported as 12% (enzyme activity, inhibitor; 10 µM).
The remaining activity of CC(C)(C)C(=O)c1sc(NC2CCCCC2)nc1N is reported as 99% (enzyme activity, inhibitor; 10 µM).
O=C(NCCCC1CCCCC1)c1ccc(CNC(=O)c2cnn(-c3ccccc3)c2C(F)(F)F)cc1 has a remaining binding of 100% (cell-free assay, competition with immobilised ligand; 0.1 µM).
For CCC1(CC)NC(=O)c2c(c3ccc(Cl)c(Cl)c3n2C)C1C#N (centres unmarked), the ΔTm was 0.1 °C (thermal stability, DSF; 10 µM).
For Cc1ccc(NC(=O)c2ccc(CN3CCN(C)CC3)cc2)cc1Nc1nc(-c2cccnc2)cs1, the remaining signal was 97.8% (cell-free assay; 0.5 µM).
With Cn1c2c(Cl)c(Cl)ccc2c2cn[nH]c(=O)c21 the ΔTm was -0.1 °C (thermal stability, DSF; 10 µM).
CC(C)(O)[C@H]1CC[C@H](Nc2ccc3ncc(-c4cccc(C(F)(F)F)c4)n3n2)CC1 gave a remaining activity of 95.4% (enzyme activity, inhibitor; 1 µM).
CCC(=O)N[C@@H]1CC[C@H](C(=O)N(C)c2ccc(-c3nc4ccccc4o3)cc2)C1 has a remaining binding of 100% (cell-free assay, competition with immobilised ligand; 1 µM).
O=C(Nc1cnn(-c2csc(C(=O)NC3COC3)c2)c1)Nc1c(F)cccc1Cl gave a remaining activity of 94.7% (enzyme activity, inhibitor; 5 µM).
For O=C(Nc1cccnn1)N1CCC(=Cc2cccc(Oc3ccc(C(F)(F)F)cn3)c2)CC1, the remaining binding was 83% (cell-free assay, competition with immobilised ligand; 1 µM).
Nc1nc(Nc2ccccc2)sc1C(=O)c1c(F)cccc1F gave a remaining activity of 82% (enzyme activity, inhibitor; 10 µM).
With Cc1cnc(NC2CCOCC2)nc1-n1cnc(C(=O)NC(CN)c2cc(F)cc(Cl)c2)c1 (centres unmarked) the remaining activity was 100% (enzyme activity, inhibitor, radiometric; 1 µM).
